pIC50: −log10 of the molar value. Activity calls are given as the source filed them. The calls are words filed in the database; no cut-off is given here.
Key:
[1] = Half life in human liver microsomes in presence of NADPH by LC-MS/MS analysis; format: ADME, microsome
[2] = Half life in mouse liver microsomes in presence of NADPH by LC-MS/MS analysis; format: ADME, microsome
[3] = Intrinsic clearance in human liver microsomes assessed per mg protein in presence of NADPH by LC-MS/MS analysis; format: ADME, microsome; conditions: read-out: CLH
[4] = Intrinsic clearance in mouse liver microsomes assessed per mg protein in presence of NADPH by LC-MS/MS analysis; format: ADME, microsome; conditions: read-out: CLH
[5] = molecular target: Receptor-interacting serine/threonine-protein kinase 3 (Homo sapiens) (UniProt Q9Y572); test: Inhibition of full length recombinant human N-terminal GST-tagged RIP3 expressed in baculovirus infected sf9 cells at 10 uM using MBP as substrate preincubated for 15 mins followed by MBP/ATP mixture addition measured after 90 mins by ADP-Glo kinase assay
Mus musculus [6] = test: Protection against TNFalpha-induced multiorgan damage in C57BL/6J mouse assessed as inhibition of TNFalpha-induced increase in IL-1beta level at 6 mg/kg, ip administered as single dose 17 mins before TNFalpha injection measured 12 hrs post TNFalpha injection; format: functional, organism-based
Procedure, shortened: (§1)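 C57BL/6 mice given mTNFα IV, then a single 6 mg/kg IP compound dose 17 min before TNFα. Blood taken 12 h after TNFα for mIL-6 and mIL-1β.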

Mus musculus [7] = test: Protection against TNFalpha-induced multiorgan damage in C57BL/6J mouse assessed as inhibition of TNFalpha-induced increase in IL-6 level at 6 mg/kg, ip administered as single dose 17 mins before TNFalpha injection measured 12 hrs post TNFalpha injection; format: functional, organism-based; procedure, shortened: as §1
[8] = molecular target: T1, Receptor-interacting serine/threonine-protein kinase 1 (Homo sapiens, UniProt Q13546); test: Inhibition of recombinant GST-tagged RIP1 (unknown origin) after 4 hrs by ADP-Glo kinase assay
T1 sequence (Q13546 whole entry): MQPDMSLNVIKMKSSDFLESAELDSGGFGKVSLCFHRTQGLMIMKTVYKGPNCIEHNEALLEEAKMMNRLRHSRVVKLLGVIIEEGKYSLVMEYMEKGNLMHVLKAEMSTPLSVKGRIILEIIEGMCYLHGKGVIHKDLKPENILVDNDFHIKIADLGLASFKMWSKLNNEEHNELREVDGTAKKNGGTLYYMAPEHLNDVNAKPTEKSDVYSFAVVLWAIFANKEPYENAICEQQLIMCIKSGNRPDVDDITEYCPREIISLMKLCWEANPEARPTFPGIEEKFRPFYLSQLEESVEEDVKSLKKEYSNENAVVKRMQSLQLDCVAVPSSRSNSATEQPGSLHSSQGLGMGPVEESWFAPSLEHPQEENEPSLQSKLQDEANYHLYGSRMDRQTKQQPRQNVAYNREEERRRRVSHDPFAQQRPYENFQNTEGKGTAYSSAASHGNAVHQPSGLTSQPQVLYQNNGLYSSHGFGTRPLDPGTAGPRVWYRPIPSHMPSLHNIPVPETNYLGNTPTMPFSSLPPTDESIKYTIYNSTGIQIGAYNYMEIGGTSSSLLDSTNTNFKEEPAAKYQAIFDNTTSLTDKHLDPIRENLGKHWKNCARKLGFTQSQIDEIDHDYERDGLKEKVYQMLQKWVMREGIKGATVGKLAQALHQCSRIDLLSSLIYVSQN

[9] = molecular target: Indoleamine 2,3-dioxygenase 1 (Homo sapiens, UniProt P14902); test: Inhibition of recombinant human IDO expressed in Escherichia coli assessed as reduction in kynurenine production at 200 uM using L-tryptophan as substrate after 3 hrs by methylene blue dye based assay
Procedure, shortened: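 Reaction mix: 50 mM MES pH 6.5, 20 mM ascorbate, 2250 U/mL catalase, 10 μM methylene blue, 200 μM L-Trp, 100 nM recombinant IDO, 200 μM compound or DMSO. Incubated 37 °C for 3 h; kynurenine colour read at 321 nm.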

Mus musculus [10] = test: Protection against TNFalpha-induced mortality in C57BL/6J mouse assessed as survival rate at 6 mg/kg, ip administered as single dose 17 mins before TNFalpha injection measured every 30 mins up to 60 hrs post TNFalpha injection (reference value: 50%); format: functional

Chain of Indoleamine 2,3-dioxygenase 1 (P14902 whole entry): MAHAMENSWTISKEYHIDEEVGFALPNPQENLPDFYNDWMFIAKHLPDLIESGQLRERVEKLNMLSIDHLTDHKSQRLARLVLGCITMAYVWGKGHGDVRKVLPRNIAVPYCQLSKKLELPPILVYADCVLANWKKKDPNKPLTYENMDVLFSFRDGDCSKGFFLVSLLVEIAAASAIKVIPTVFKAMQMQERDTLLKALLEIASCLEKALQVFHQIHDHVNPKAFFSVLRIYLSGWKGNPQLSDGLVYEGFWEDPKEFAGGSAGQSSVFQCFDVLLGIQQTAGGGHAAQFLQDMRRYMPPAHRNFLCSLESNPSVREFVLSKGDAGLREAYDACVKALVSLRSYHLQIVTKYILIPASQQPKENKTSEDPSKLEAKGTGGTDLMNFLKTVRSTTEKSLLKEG
Chain of Receptor-interacting serine/threonine-protein kinase 3 (Homo sapiens) (Q9Y572 whole entry, looked up): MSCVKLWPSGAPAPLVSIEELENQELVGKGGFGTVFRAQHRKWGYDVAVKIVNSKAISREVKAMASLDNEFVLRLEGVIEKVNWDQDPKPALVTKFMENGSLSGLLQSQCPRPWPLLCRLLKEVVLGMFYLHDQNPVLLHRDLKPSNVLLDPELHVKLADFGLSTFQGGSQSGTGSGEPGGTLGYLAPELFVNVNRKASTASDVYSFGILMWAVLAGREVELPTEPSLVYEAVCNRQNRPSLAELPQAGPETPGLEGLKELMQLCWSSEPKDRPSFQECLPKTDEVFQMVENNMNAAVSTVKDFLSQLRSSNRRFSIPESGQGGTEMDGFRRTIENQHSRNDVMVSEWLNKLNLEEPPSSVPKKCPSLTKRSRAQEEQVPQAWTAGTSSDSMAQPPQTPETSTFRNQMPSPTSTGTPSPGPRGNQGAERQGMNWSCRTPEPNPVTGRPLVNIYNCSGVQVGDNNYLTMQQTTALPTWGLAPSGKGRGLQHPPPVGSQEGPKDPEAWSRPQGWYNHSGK

| half-life [1] [min] | half-life [2] [min] | microsomal CLint [3] [µL/min/mg] | microsomal CLint [4] [µL/min/mg] | Structure (SMILES) | further results |
| --- | --- | --- | --- | --- | --- |
| 178 | 24.1 | 3.9 | 28.8 | CCC(C)(C)C(=O)N(O)Cc1ccc(F)cc1 | – |
| > 200 | – | – | – | CCC(C)(C)C(=O)NC(C)c1ccccc1 (stereo not drawn) | – |
| > 200 | – | – | – | CCC(C)(C)C(=O)NCc1ccccc1 | – |
| 107 | 11.3 | 6.5 | 61.4 | CCC(C)(C)C(=O)N(O)Cc1ccc(F)c(F)c1 | – |
| > 200 | – | – | – | CCC(C)(C)C(=O)NC(CO)c1ccccc1 (stereo not drawn) | – |

Further lines, the compound ahead of its results:

| Structure (SMILES) | half-life [1] [min] | half-life [2] [min] | microsomal CLint [3] [µL/min/mg] | microsomal CLint [4] [µL/min/mg] | further results |
| --- | --- | --- | --- | --- | --- |
| CCC(C)(C)C(=O)N(O)Cc1ccc(F)cc1F | 198 | 23.2 | 3.5 | 29.9 | – |
| CN1C(=O)C(Cc2c[nH]c3ccccc23)NC1=S (stereo not drawn) [NECROSTATIN] | – | – | – | – | inhibition [5]: inactive; inhibition (Mus musculus [6]): Active; inhibition (Mus musculus [7]): Active; pIC50 [8]: 6.12; inhibition (INH) [9]: Active; survival at 6 mg/kg (Mus musculus [10]): 60% |
| CCC(C)(C)C(=O)N(O)Cc1ccc(F)c(F)c1F | 52.9 | 13.9 | 13.1 | 49.9 | – |
| CCC(C)(C)C(=O)N(O)Cc1cc(F)c(F)c(F)c1 | 66 | 7.89 | 10.5 | 87.8 | – |
| CCC(C)(C)C(=O)N(O)Cc1cc(F)cc(F)c1F | 66.6 | 9.21 | 10.4 | 75.3 | – |
